Reference: ChEMBL document CHEMBL2429837, “Identification of cryptotanshinone as an inhibitor of oncogenic protein tyrosine phosphatase SHP2 (PTPN11)” (J Med Chem, 2013)

Columns and labels:
[1] = target: T1, Tyrosine-protein phosphatase non-receptor type 1 (Homo sapiens, UniProt P18031); experiment: Inhibition of GST-tagged PTP1B (unknown origin) using phospho-EGFR Asp-Ala-Asp-Glu-Tyr[PO3H2]-Leu-Ile-Pro-Gln-Gln-Gly as substrate preincubated for 30 mins before substrate addition measured after 30 mins by phosphatase activity assay
T1 sequence (P18031 whole entry): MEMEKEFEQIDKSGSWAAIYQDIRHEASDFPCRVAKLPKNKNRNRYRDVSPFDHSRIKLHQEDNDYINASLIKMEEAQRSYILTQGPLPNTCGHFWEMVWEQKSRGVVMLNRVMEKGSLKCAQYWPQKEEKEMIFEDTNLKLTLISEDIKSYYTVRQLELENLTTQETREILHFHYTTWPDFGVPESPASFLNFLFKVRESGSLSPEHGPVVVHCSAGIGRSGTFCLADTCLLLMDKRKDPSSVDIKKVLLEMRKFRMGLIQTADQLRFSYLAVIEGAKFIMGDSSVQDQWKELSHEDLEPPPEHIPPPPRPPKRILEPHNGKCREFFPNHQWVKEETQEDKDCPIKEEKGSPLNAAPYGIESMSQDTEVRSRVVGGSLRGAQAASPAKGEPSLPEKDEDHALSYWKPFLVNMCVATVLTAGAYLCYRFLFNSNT
In short: (§1)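 GST-fusion phosphatase, purified in-house or commercial (MEG2 purchased). Enzyme and compound preincubated 30 min at room temperature in 25 mM Tris-HCl pH 7.4, 50 mM NaCl, 5 mM DTT, 2.5 mM EDTA. EGFR pTyr1018 peptide then added to 0.2 mM final and incubated 30 min at 30°C. Released phosphate read with Malachite Green at OD620 after 10 min. IC50 from 6 concentrations, three independent experiments.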

[2] = target: Receptor-type tyrosine-protein phosphatase F (Homo sapiens, UniProt P10586); experiment: Inhibition of GST-tagged LAR (unknown origin) using phospho-EGFR Asp-Ala-Asp-Glu-Tyr[PO3H2]-Leu-Ile-Pro-Gln-Gln-Gly as substrate preincubated for 30 mins before substrate addition measured after 30 mins by phosphatase activity assay
Sequence of Receptor-type tyrosine-protein phosphatase F (P10586 whole entry, the tested form may be a part): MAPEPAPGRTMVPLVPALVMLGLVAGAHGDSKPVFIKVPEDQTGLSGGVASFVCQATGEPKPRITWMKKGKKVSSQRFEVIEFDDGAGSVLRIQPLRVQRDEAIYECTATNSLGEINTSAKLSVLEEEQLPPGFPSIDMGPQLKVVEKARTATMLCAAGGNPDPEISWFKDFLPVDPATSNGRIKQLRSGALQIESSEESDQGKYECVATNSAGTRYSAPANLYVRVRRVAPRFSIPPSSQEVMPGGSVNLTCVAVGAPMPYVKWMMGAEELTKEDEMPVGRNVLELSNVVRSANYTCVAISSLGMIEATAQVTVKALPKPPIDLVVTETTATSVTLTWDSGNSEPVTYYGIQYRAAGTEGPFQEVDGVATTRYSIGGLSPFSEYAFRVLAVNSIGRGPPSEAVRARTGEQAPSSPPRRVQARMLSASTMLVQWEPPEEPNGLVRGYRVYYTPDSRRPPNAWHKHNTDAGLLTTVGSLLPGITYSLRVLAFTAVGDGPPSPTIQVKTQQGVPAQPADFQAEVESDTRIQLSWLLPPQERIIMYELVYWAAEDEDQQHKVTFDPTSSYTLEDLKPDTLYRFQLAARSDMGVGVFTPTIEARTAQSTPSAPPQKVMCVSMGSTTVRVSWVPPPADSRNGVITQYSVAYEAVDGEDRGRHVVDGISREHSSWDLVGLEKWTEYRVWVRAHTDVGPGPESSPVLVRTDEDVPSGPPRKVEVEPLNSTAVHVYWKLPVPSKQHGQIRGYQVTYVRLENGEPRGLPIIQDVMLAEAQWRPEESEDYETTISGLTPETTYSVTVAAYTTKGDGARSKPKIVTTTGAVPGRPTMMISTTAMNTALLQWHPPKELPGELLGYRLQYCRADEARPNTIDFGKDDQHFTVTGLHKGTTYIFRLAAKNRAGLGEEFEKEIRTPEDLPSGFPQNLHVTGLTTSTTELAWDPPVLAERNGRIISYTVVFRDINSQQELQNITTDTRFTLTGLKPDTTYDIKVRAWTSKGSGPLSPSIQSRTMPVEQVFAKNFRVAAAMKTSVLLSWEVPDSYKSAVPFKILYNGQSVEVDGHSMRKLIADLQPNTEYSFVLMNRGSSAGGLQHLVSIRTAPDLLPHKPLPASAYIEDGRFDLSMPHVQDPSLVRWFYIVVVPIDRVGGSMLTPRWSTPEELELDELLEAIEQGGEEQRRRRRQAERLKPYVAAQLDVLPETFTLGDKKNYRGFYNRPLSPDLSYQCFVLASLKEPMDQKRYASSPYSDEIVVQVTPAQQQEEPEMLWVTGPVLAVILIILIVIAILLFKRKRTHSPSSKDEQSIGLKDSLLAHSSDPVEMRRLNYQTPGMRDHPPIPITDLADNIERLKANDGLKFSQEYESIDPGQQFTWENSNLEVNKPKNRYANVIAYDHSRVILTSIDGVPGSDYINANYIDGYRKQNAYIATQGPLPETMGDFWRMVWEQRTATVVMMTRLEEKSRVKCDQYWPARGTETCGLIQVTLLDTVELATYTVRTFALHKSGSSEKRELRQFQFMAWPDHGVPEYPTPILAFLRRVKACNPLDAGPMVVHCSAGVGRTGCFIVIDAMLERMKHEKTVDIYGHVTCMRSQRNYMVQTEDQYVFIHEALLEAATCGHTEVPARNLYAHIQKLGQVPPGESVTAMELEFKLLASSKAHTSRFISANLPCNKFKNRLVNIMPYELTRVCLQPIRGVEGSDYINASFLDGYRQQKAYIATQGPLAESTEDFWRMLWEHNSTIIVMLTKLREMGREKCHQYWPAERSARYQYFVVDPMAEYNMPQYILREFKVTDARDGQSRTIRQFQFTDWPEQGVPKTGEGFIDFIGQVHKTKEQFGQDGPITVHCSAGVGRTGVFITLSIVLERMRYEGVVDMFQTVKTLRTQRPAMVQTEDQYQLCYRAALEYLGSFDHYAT
In short: (§2)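 In-house SHP1 or purchased GST-CD45 cytoplasmic domain, GST-LAR, GST-TC-PTP preincubated with compound (6 concentrations) in 25 mM Tris-HCl pH 7.4, 50 mM NaCl, 5 mM DTT, 2.5 mM EDTA, room temperature 30 min. Phospho-EGFR pTyr1018 peptide added to 0.2 mM final, 30°C 30 min; released phosphate by Malachite Green, OD620. Three independent experiments.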

[3] = target: T2, Tyrosine-protein phosphatase non-receptor type 2 (Homo sapiens, UniProt P17706); experiment: Inhibition of GST-tagged TC-PTP (unknown origin) using phospho-EGFR Asp-Ala-Asp-Glu-Tyr[PO3H2]-Leu-Ile-Pro-Gln-Gln-Gly as substrate preincubated for 30 mins before substrate addition measured after 30 mins by phosphatase activity assay; in short: as §2
T2 sequence (P17706 whole entry): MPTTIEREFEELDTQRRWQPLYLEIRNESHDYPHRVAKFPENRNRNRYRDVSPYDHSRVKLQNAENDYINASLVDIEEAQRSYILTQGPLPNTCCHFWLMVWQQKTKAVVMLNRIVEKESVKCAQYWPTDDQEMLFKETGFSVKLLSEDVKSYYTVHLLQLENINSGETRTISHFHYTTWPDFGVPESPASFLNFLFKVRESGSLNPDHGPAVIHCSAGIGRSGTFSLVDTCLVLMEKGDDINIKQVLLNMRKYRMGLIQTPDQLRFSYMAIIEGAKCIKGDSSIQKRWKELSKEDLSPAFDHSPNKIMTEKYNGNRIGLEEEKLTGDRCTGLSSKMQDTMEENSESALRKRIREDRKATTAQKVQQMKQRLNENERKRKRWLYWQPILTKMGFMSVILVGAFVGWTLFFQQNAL

[4] = Growth inhibition of IL3-stimulated mouse BA/F3 cells after 48 hrs by CellTiter 96 assay; format: functional, cell-based; conditions: BaF3, 48 h
In short: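 Ba/F3 cells seeded 5 × 10^3 per well in RPMI-1640 with 10% FBS and mouse IL-3 (1.0 ng/mL), grown overnight, then exposed to compound or matching DMSO for 48 h. Viable cells counted by tetrazolium-based one-solution proliferation reagent. Triplicates per experiment, three experiments; mean±S.E.M.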

[5] = target: T3, Tyrosine-protein phosphatase non-receptor type 11 (Homo sapiens, UniProt Q06124); experiment: Inhibition of wild type GST-tagged full-length SHP2 (unknown origin) using phospho-EGFR Asp-Ala-Asp-Glu-Tyr[PO3H2]-Leu-Ile-Pro-Gln-Gln-Gly as substrate preincubated for 30 mins before substrate addition measured after 30 mins by phosphatase activity assay
T3 sequence (Q06124 whole entry): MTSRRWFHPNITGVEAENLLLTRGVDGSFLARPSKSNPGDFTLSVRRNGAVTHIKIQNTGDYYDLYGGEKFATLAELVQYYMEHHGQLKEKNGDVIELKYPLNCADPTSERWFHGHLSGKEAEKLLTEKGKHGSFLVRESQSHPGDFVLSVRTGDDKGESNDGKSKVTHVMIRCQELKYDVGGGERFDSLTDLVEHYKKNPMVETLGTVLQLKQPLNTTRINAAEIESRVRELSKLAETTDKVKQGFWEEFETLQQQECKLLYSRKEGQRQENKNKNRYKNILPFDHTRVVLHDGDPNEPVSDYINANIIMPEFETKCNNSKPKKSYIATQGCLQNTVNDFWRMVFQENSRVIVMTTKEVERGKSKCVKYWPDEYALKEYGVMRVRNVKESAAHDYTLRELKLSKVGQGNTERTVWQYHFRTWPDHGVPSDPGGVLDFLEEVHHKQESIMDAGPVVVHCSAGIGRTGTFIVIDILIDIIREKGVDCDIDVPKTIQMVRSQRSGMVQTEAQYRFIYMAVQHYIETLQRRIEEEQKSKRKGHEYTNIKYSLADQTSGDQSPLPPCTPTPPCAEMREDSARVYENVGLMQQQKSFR
In short: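 Wild-type full-length SHP2 was purified recombinant and run like the in-house GST-SHP2 assay. It was preincubated with compound 30 min at room temperature in Tris-HCl pH 7.4 buffer with NaCl, DTT and EDTA. Phospho-EGFR peptide was then added to 0.2 mM and incubated 30 min at 30°C, with Malachite Green read-out at OD620. Triplicates from one of three repeat experiments.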

[6] = target: T4, Receptor-type tyrosine-protein phosphatase C (Homo sapiens, UniProt P08575); experiment: Inhibition of GST-tagged CD45 (unknown origin) using phospho-EGFR Asp-Ala-Asp-Glu-Tyr[PO3H2]-Leu-Ile-Pro-Gln-Gln-Gly as substrate preincubated for 30 mins before substrate addition measured after 30 mins by phosphatase activity assay; in short: as §2
T4 sequence (P08575 whole entry): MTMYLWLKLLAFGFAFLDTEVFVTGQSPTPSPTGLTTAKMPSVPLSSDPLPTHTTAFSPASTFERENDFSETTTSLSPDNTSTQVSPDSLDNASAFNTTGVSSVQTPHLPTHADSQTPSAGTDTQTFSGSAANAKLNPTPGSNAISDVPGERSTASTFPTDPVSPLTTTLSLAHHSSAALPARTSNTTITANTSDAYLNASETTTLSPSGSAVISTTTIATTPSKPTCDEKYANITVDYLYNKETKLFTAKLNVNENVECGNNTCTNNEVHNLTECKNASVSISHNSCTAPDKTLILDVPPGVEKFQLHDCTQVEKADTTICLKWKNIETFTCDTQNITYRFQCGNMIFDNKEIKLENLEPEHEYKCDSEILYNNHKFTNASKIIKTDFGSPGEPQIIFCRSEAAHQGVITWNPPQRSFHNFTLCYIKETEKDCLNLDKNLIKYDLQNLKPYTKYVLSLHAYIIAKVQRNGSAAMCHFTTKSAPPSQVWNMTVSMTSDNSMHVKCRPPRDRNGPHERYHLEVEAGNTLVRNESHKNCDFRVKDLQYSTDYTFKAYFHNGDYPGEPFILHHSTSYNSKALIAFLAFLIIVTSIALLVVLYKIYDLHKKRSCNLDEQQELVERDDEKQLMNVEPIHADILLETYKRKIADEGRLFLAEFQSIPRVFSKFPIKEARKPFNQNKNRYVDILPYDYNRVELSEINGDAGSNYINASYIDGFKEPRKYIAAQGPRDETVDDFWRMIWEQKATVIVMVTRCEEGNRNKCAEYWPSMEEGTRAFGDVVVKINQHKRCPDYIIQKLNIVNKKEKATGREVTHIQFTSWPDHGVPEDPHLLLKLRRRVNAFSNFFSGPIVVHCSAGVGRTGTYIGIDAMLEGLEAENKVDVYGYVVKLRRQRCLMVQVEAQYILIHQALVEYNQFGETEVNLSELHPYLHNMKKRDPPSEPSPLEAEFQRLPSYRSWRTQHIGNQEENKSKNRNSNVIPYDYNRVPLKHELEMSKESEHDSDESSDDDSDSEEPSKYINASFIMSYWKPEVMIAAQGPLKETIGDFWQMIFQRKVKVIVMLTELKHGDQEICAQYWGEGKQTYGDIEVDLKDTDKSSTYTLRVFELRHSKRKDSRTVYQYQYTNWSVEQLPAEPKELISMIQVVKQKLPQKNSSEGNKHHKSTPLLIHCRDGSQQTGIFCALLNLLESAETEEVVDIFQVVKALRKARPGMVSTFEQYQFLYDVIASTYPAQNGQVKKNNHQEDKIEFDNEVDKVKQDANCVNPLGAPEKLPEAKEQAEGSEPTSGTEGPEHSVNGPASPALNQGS

[7] = target: T3, Tyrosine-protein phosphatase non-receptor type 11; experiment: Inhibition of GST-tagged SHP2 PTP domain (unknown origin) using phospho-EGFR Asp-Ala-Asp-Glu-Tyr[PO3H2]-Leu-Ile-Pro-Gln-Gln-Gly as substrate preincubated for 30 mins before substrate addition measured after 30 mins by phosphatase activity assay
In short: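 GST-SHP2 PTP domain fusion, purified in-house, 0.5 µg per reaction. Buffer 25 mM Tris-HCl pH 7.4, 50 mM NaCl, 5 mM DTT, 2.5 mM EDTA. Inhibitor pre-incubation at room temperature; substrate 0.2 mM final; reaction at 30°C. Free phosphate by Malachite Green, OD620 read after 10 min. IC50 from 6 (or 5) concentrations, three independent experiments.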

[8] = target: Tyrosine-protein phosphatase non-receptor type 11 (Homo sapiens, UniProt Q06124, E76K); experiment: Inhibition of GST-tagged full-length SHP2 E76K mutant (unknown origin) using phospho-EGFR Asp-Ala-Asp-Glu-Tyr[PO3H2]-Leu-Ile-Pro-Gln-Gln-Gly as substrate preincubated for 30 mins before substrate addition measured after 30 mins by phosphatase activity assay
Sequence of Tyrosine-protein phosphatase non-receptor type 11 (Homo sapiens, UniProt Q06124, E76K) (Q06124 as listed by the source E76K): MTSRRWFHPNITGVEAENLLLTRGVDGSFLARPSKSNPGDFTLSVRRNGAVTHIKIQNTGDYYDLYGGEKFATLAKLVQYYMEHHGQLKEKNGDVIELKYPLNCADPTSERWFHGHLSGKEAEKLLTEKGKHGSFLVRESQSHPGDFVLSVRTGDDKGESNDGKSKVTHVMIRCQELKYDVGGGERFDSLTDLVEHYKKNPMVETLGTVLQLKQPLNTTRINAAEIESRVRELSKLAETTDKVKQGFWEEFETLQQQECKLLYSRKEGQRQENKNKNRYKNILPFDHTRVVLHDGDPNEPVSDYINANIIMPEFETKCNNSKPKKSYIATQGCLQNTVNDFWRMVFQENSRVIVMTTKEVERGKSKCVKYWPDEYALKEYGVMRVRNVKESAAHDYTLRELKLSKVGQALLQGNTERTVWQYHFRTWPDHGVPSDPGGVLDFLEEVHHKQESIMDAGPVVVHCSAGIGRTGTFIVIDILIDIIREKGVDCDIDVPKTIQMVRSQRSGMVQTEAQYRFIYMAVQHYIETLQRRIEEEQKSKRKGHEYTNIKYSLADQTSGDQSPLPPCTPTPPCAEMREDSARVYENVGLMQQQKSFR

[9] = target: T5, Tyrosine-protein phosphatase non-receptor type 9 (Homo sapiens, UniProt P43378); experiment: Inhibition of GST-tagged MEG2 (unknown origin) using phospho-EGFR Asp-Ala-Asp-Glu-Tyr[PO3H2]-Leu-Ile-Pro-Gln-Gln-Gly as substrate preincubated for 30 mins before substrate addition measured after 30 mins by phosphatase activity assay; in short: as §1
T5 sequence (P43378 whole entry): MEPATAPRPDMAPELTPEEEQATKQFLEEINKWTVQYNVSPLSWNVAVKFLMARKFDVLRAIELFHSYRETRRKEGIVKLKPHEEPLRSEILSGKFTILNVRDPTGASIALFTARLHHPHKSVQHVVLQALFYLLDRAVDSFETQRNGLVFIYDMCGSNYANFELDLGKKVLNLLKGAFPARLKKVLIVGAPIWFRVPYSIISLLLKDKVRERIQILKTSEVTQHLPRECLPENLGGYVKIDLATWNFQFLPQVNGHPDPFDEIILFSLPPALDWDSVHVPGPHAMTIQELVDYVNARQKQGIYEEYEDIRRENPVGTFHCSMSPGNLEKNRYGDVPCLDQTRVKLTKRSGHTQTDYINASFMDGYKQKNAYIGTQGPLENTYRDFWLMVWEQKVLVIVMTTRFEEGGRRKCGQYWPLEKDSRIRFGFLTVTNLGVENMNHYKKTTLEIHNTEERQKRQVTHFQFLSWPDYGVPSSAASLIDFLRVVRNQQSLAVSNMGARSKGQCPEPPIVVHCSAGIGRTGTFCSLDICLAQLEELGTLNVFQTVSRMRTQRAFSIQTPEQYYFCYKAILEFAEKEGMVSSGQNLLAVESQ

[10] = target: Tyrosine-protein phosphatase non-receptor type 6 (Homo sapiens, UniProt P29350); experiment: Inhibition of GST-tagged SHP1 PTP domain (unknown origin) using phospho-EGFR Asp-Ala-Asp-Glu-Tyr[PO3H2]-Leu-Ile-Pro-Gln-Gln-Gly as substrate preincubated for 30 mins before substrate addition measured after 30 mins by phosphatase activity assay; in short: as §2
Sequence of Tyrosine-protein phosphatase non-receptor type 6 (P29350 whole entry, the tested form may be a part): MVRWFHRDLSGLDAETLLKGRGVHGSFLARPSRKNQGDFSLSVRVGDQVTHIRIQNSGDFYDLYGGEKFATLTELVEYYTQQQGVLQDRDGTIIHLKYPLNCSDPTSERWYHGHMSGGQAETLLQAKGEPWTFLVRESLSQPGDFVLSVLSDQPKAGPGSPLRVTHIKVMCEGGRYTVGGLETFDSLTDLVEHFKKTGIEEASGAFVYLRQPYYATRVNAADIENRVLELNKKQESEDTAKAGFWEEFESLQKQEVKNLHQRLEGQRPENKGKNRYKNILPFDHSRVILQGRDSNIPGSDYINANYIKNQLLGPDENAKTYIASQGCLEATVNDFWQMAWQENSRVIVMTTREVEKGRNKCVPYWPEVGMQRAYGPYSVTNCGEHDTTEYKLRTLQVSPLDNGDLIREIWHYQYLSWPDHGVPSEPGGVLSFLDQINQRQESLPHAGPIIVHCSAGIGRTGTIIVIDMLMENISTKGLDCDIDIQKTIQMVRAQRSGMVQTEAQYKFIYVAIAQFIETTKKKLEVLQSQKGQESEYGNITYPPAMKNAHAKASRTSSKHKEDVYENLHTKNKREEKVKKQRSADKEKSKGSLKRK

| SMILES | IC50 [1] [µM] | IC50 [2] [µM] | IC50 [3] [µM] | IC50 [4] [µM] | IC50 [5] [µM] | IC50 [6] [µM] | IC50 [7] [µM] | IC50 [8] [µM] | IC50 [9] [µM] | IC50 [10] [µM] |
| --- | --- | --- | --- | --- | --- | --- | --- | --- | --- | --- |
| C[C@H]1COC2=C1C(=O)C(=O)c1c2ccc2c1CCCC2(C)C [CRYPTOTANSHINONE] | 33.5 | 36.9 | 55.7 | 17.2 | 45.2 | 41.4 | 22.5 | 23.9 | 59.4 | 39.5 |
| Cc1cccc2c3c(ccc12)C1=C(C(=O)C3=O)[C@@H](C)CO1 [DIHYDROTANSHINONE I] |  |  |  |  |  |  | 3.94 |  |  | 3.67 |
| Cc1coc2c1C(=O)C(=O)c1c-2ccc2c1CCCC2(C)C [TANSHINONE IIA] |  |  |  |  |  |  | 2.59 |  |  | 2.14 |
| Cc1coc2c1C(=O)C(=O)c1c-2ccc2c(C)cccc12 [TANSHINONE I] |  |  |  |  |  |  | 2.57 |  |  | 1.97 |
